Measurements as given in ChEMBL document CHEMBL1156483, “A directed approach for engineering conditional protein stability using biologically silent small molecules” (J Biol Chem, 2007).
Blank lines part the entries; values can stand above or below the molecule they belong to. Calls of active or inactive are those of the source. No cut-off for these calls is given here.

Assays:
NIH3T3 [1] = experiment: Effect on Csnkle mRNA level in mouse NIH3T3 cells at 1 uM after 24 hrs by microarray analysis relative to control; format: functional
In short: (§1)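 NIH3T3 cells, in triplicate, mock-treated or treated with 10 nM, 100 nM or 1 µM for 24 h. Total RNA hybridized to MEEBO oligonucleotide arrays. Differentially expressed genes identified by unpaired two-class SAM against mock-treated samples, FDR ≤27.5%. Fold change reported.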

[2] = Displacement of fluorescein-SLF from FKBP12 F36V mutant-GST fusion protein by fluorescence polarization assay
NIH3T3 [3] = experiment: Stability of FKBP12 V4A/17V mutant-N terminus of YFP fusion protein expressed in NIH3T3 cells assessed as mean fluorescence intensity at 1 uM after 24 hrs by flow cytometry relative to FKBP12 F36V mutant; format: cell-based
In short: (§2)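 FKBP mutants (all carrying F36V) fused to the N- or C-terminus of YFP and stably transduced into NIH3T3 cells by MMLV retrovirus (clonally mixed populations). Cells split, mock-treated or given 1 µM for 24 h. YFP read by flow cytometry, 10,000 events. MFI normalized to parent F36V-YFP cells given 1 µM; mean of three experiments ±SEM.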

NIH3T3 [4] = experiment: Effect on Ptpn1 mRNA level in mouse NIH3T3 cells at 10 nM after 24 hrs by microarray analysis relative to control; format: functional; in short: as §1
NIH3T3 [5] = experiment: Stability of FKBP12 V4A mutant-N terminus of YFP fusion protein expressed in NIH3T3 cells assessed as mean fluorescence intensity at 1 uM after 24 hrs by flow cytometry relative to FKBP12 F36V mutant; format: cell-based; in short: as §2
NIH3T3 [6] = experiment: Stability of FKBP12 F36V mutant-N terminus of YFP fusion protein expressed in NIH3T3 cells assessed as mean fluorescence intensity at 1 uM after 24 hrs by flow cytometry; format: cell-based; in short: as §2
NIH3T3 [7] = experiment: Stability of FKBP12 V2A mutant-N terminus of YFP fusion protein expressed in NIH3T3 cells assessed as mean fluorescence intensity at 1 uM after 24 hrs by flow cytometry relative to FKBP12 F36V mutant; format: cell-based; in short: as §2
NIH3T3 [8] = experiment: Stability of FKBP12 17V mutant-N terminus of YFP fusion protein expressed in NIH3T3 cells assessed as mean fluorescence intensity at 1 uM after 24 hrs by flow cytometry relative to FKBP12 F36V mutant; format: cell-based; in short: as §2
[9] = (§3) Stability of FKBP12 V2A mutant-YFP fusion protein expressed in NIH3T3 cells after 24 hrs by flow cytometry; format: cell-based
In short: (§4)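 Retrovirally transduced NIH3T3 cells stably expressing V2A-YFP, plated at 1 × 10^5 cells/well and dosed with 3-fold dilutions (10 µM to 1 nM, or 10 µM to 300 nM) for 24 h. Cells trypsinized, resuspended in PBS, YFP read by flow cytometry (10,000 events). Average MFI ±SEM relative to F36V protein; EC50 from dose curve.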

[10] = Displacement of fluorescein-SLF from FKBP12 L50A mutant-GST fusion protein by fluorescence polarization assay
[11] = Displacement of fluorescein-SLF from FKBP12 F36V mutant by fluorescence polarization assay
NIH3T3 [12] = experiment: Stability of FKBP12 L50A mutant-N terminus of YFP fusion protein expressed in NIH3T3 cells assessed as mean fluorescence intensity at 1 uM after 24 hrs by flow cytometry; format: cell-based; in short: as §2
NIH3T3 [13] = experiment: Effect on 4930422M22Rik mRNA level in mouse NIH3T3 cells at 10 nM after 24 hrs by microarray analysis relative to control; format: functional; in short: as §1
[14] = Displacement of fluorescein-SLF from FKBP12 V2A mutant-GST fusion protein by fluorescence polarization assay
[15] = Displacement of fluorescein-SLF from FKBP12 L106A mutant-GST fusion protein by fluorescence polarization assay
NIH3T3 [16] = experiment: Effect on Epb4.1l2 mRNA level in mouse NIH3T3 cells at 1 uM after 24 hrs by microarray analysis relative to control; format: functional; in short: as §1
NIH3T3 [17] = experiment: Effect on A430110N23 mRNA level in mouse NIH3T3 cells at 10 nM after 24 hrs by microarray analysis relative to control; format: functional; in short: as §1
NIH3T3 [18] = experiment: Effect on MtCrVgp3 mRNA level in mouse NIH3T3 cells at 10 nM after 24 hrs by microarray analysis relative to control; format: functional; details: in the assay text read “at 1 uM” for “at 10 nM”; in short: as §1
NIH3T3 [19] = experiment: Stability of FKBP12 V2A mutant-firefly luciferase fusion protein expressed in NIH3T3 cells assessed as rescue of luminescence at 1 or 10 uM after 24 hrs by dual luciferase reporter assay; format: cell-based
NIH3T3 [20] = experiment: Effect on Npas4 mRNA level in mouse NIH3T3 cells at 10 nM after 24 hrs by microarray analysis relative to control; format: functional; in short: as §1
NIH3T3 [21] = experiment: Effect on Shkbp1 mRNA level in mouse NIH3T3 cells at 10 nM after 24 hrs by microarray analysis relative to control; format: functional; in short: as §1
NIH3T3 [22] = experiment: Stability of FKBP12 V2A mutant-N terminus of YFP fusion protein expressed in NIH3T3 cells assessed as mean fluorescence intensity at 1 uM after 24 hrs by flow cytometry; format: cell-based; in short: as §2
NIH3T3 [23] = experiment: Stability of FKBP12 L106A mutant-N terminus of YFP fusion protein expressed in NIH3T3 cells assessed as mean fluorescence intensity at 1 uM after 24 hrs by flow cytometry; format: cell-based; in short: as §2
NIH3T3 [24] = experiment: Stability of FKBP12 L106A mutant-C terminus of YFP fusion protein expressed in NIH3T3 cells assessed as mean fluorescence intensity at 1 uM after 24 hrs by flow cytometry; format: cell-based; in short: as §2
NIH3T3 [25] = experiment: Stability of FKBP12 V2A/V4A/17V mutant-N terminus of YFP fusion protein expressed in NIH3T3 cells assessed as mean fluorescence intensity at 1 uM after 24 hrs by flow cytometry relative to FKBP12 F36V mutant; format: cell-based; in short: as §2
NIH3T3 [26] = experiment: Stability of FKBP12 V2A mutant-C terminus of YFP fusion protein expressed in NIH3T3 cells assessed as mean fluorescence intensity at 1 uM after 24 hrs by flow cytometry; format: cell-based; in short: as §2
NIH3T3 [27] = experiment: Stability of FKBP12 V2A/V4A mutant-N terminus of YFP fusion protein expressed in NIH3T3 cells assessed as mean fluorescence intensity at 1 uM after 24 hrs by flow cytometry relative to FKBP12 F36V mutant; format: cell-based; in short: as §2
NIH3T3 [28] = experiment: Effect on Tcfe3 mRNA level in mouse NIH3T3 cells at 1 uM after 24 hrs by microarray analysis relative to control; format: functional; in short: as §1
NIH3T3 [29] = experiment: Stability of FKBP12 V2A/17V mutant-N terminus of YFP fusion protein expressed in NIH3T3 cells assessed as mean fluorescence intensity at 1 uM after 24 hrs by flow cytometry relative to FKBP12 F36V mutant; format: cell-based; in short: as §2
NIH3T3 [30] = experiment: Stability of FKBP12 F36V mutant-C terminus of YFP fusion protein expressed in NIH3T3 cells assessed as mean fluorescence intensity at 1 uM after 24 hrs by flow cytometry; format: cell-based; in short: as §2
NIH3T3 [31] = experiment: Stability of FKBP12 L50A mutant-C terminus of YFP fusion protein expressed in NIH3T3 cells assessed as mean fluorescence intensity at 1 uM after 24 hrs by flow cytometry; format: cell-based; in short: as §2
NIH3T3 [32] = experiment: Prevention of proteasome mediated degradation of FKBP12-YFP fusion protein expressed in mouse NIH3T3 cells at 10 uM
NIH3T3 [33] = experiment: as §3; format: cell-based; in short: as §4

Compound: CC(=O)N[C@@H](CSC(=O)[C@]1([C@@H](O)C(C)C)NC(=O)[C@H](C)[C@@H]1O)C(=O)O
Activity (NIH3T3 [32]): Active

Compound: CC[C@H](C(=O)N1CCCC[C@H]1C(=O)O[C@H](CCc1ccc(OC)c(OC)c1)c1cccc(OCC(=O)NCC(C)(C)N)c1)c1cc(OC)c(OC)c(OC)c1
Activity (NIH3T3 [33]): Active | Kd [11]: 0.9 nM

Compound: CC[C@H](C(=O)N1CCCC[C@H]1C(=O)O[C@H](CCc1ccc(OC)c(OC)c1)c1cccc(OCC(=O)OCCn2ccnn2)c1)c1cc(OC)c(OC)c(OC)c1
Activity (NIH3T3 [33]): Active | Kd [11]: 0.7 nM

More lines, in order of falling Kd [11], values ahead:

Kd [2]: 2 nM | EC50 [9]: 60 nM | Kd [10]: 3 nM | Kd [11]: 0.4 nM | Kd [14]: 4 nM | Kd [15]: 2 nM
Compound: CC[C@H](C(=O)N1CCCC[C@H]1C(=O)O[C@H](CCc1ccc(OC)c(OC)c1)c1cccc(OCCN2CCOCC2)c1)c1cc(OC)c(OC)c(OC)c1
fold change (FC) (NIH3T3 [1]): 2.7 | Activity (NIH3T3 [3]): Active | fold change (FC) (NIH3T3 [4]): -1.7 | Activity (NIH3T3 [5]): Active | Stability (NIH3T3 [6]): Stable | Activity (NIH3T3 [7]): Active | Activity (NIH3T3 [8]): Active | Stability (NIH3T3 [12]): Stable | fold change (FC) (NIH3T3 [13]): -2.2 | fold change (FC) (NIH3T3 [16]): 2.2 | fold change (FC) (NIH3T3 [17]): -2.1 | fold change (FC) (NIH3T3 [18]): -11.3 | Activity (NIH3T3 [19]): Dose-dependent effect | fold change (FC) (NIH3T3 [20]): -1.7 | fold change (FC) (NIH3T3 [21]): -2.3 | Stability (NIH3T3 [22]): Stable | Stability (NIH3T3 [23]): Stable | Activity (NIH3T3 [24]): inactive | Activity (NIH3T3 [25]): Active | Activity (NIH3T3 [26]): inactive | Activity (NIH3T3 [27]): Active | fold change (FC) (NIH3T3 [28]): 1.9 | Activity (NIH3T3 [29]): Active | Activity (NIH3T3 [30]): inactive | Activity (NIH3T3 [31]): inactive

Kd [11]: 0.4 nM
Compound: CC[C@H](C(=O)N1CCCC[C@H]1C(=O)O[C@H](CCc1ccc(OC)c(OC)c1)c1cccc(OCC(=O)O)c1)c1cc(OC)c(OC)c(OC)c1
Activity (NIH3T3 [33]): Active
